Assay results published in ChEMBL document CHEMBL4330148, “Discovery and Characterization of Cyclic and Acyclic Trypsin Inhibitors from Momordica dioica” (J Nat Prod, 2019).
Calls of active or inactive are those of the source. The calls are words filed in the database; no cut-off is given here. Bridge positions count the residues as written; N and C are the ends. Peptide text beside a SMILES is read from it.

Experiments:
[1] = Drug metabolism in 100% human serum at 30 uM up to 4 hrs by RP-HPLC analysis; assay type: ADME, cell-free
[2] = species on record: Bos taurus; test: Inhibition of bovine pancreatic trypsin at 0.1 to 100 uM preincubated for 30 mins followed by L-BAPNA substrate addition and measured after 10 mins
Outline: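 Bovine pancreatic trypsin was dissolved in 1 mM HCl and diluted to 0.45 mg/mL in 50 mM Tris, 20 mM CaCl2, pH 8.2. Peptides (1 mM stock, eight-point 2-fold dilutions) were preincubated with trypsin for 30 min at 37 °C. L-BAPNA (0.435 mg/mL, 1% DMSO) was added for 10 min at room temperature, the reaction was stopped with 30% HOAc, and A410 was read. MCoTI-II was the reference inhibitor. Triplicate.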

[3] = tested on: HT-29; test: Cytotoxicity against human HT-29 cells after 24 hrs by MTT assay; assay type: cell-based; conditions: ht-29, 24 h
Outline: (§1)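 HT-29, MCF7 and PC-3 cells were grown in DMEM with 10% FBS and 1% penicillin–streptomycin at 37 °C under 5% CO2. They were seeded at 2000 cells/well and grown 24 h. Peptides were added in triplicate at final concentrations of 0.05–100 μM for 24 h. 1% Triton X-100 and medium alone served as controls. MTT (5 mg/mL in PBS) was added for 4 h, formazan was dissolved in DMSO, and absorbance was read at 570 nm.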

[4] = tested on: MCF7; test: Cytotoxicity against human MCF7 cells after 24 hrs by MTT assay; assay type: cell-based; conditions: mcf7, 24 h; outline: as §1
[5] = tested on: PC-3; test: Cytotoxicity against human PC3 cells after 24 hrs by MTT assay; assay type: cell-based; conditions: pc-3, 24 h; outline: as §1
[6] = Stability in 100% human serum at 30 uM after 24 hrs by RP-HPLC analysis; assay type: ADME, cell-free
[7] = Cytotoxicity against Spodoptera frugiperda Sf9 cells after 3 hrs by MTT assay; conditions: sf9, 3 h

| Molecule | Drug metabolism [1] | inhibition [2] | Stability [6] | Activity [3] | Activity [4] | Activity [5] | Activity [7] |
| --- | --- | --- | --- | --- | --- | --- | --- |
| CC[C@H](C)[C@@H]1NC(=O)[C@H](CCCNC(=N)N)NC(=O)[C@@H]2CCCN2C(=O)[C@@H]2CSSC[C@@H]3NC(=O)[C@H](C)NC(=O)CNC(=O)[C@@H]4CCCN4C(=O)[C@@H]4CSSC[C@H](NC(=O)[C@H](Cc5ccc(O)cc5)NC(=O)CNC(=O)[C@H](CC(N)=O)NC(=O)CNC(=O)[C@H](CCCNC(=N)N)NC(=O)[C@H](CSSC[C@H](NC(=O)[C@H](CCCCN)NC(=O)[C@H](CCCCN)NC(=O)[C@H](CC(C)C)NC1=O)C(=O)N[C@@H](CCCNC(=N)N)C(=O)N[C@@H](CCCNC(=N)N)C(=O)N[C@@H](CC(=O)O)C(=O)N[C@@H](CO)C(=O)N[C@@H](CC(=O)O)C(=O)N4)NC(=O)[C@H](C(C)C)NC3=O)C(=O)NCC(=O)N[C@@H](CO)C(=O)NCC(=O)N[C@@H](CO)C(=O)N[C@@H](CC(=O)O)C(=O)NCC(=O)NCC(=O)N[C@@H](C)C(=O)N2 |  | Active | Stable | Non-Toxic | Non-Toxic | Non-Toxic | Non-Toxic |
| CC[C@H](C)[C@@H]1NC(=O)[C@H](CCCCN)NC(=O)[C@@H]2CCCN2C(=O)[C@@H]2CSSC[C@@H]3NC(=O)[C@H](C)NC(=O)CNC(=O)[C@@H]4CCCN4C(=O)[C@@H]4CSSC[C@H](NC(=O)[C@H](Cc5ccc(O)cc5)NC(=O)CNC(=O)[C@H](CC(N)=O)NC(=O)CNC(=O)[C@H](CCC(N)=O)NC(=O)[C@H](CSSC[C@H](NC(=O)[C@H](CCCCN)NC(=O)[C@H](CCC(N)=O)NC(=O)[C@H](CC(C)C)NC1=O)C(=O)N[C@@H](CCCNC(=N)N)C(=O)N[C@@H](CCCNC(=N)N)C(=O)N[C@@H](CC(=O)O)C(=O)N[C@@H](CO)C(=O)N[C@@H](CC(=O)O)C(=O)N4)NC(=O)[C@H](C(C)C)NC3=O)C(=O)NCC(=O)N[C@@H](CO)C(=O)NCC(=O)N[C@@H](CO)C(=O)N[C@@H](CC(=O)O)C(=O)NCC(=O)NCC(=O)N[C@@H](C)C(=O)N2 |  |  | Stable | Non-Toxic | Non-Toxic | Non-Toxic | Non-Toxic |
| CC[C@H](C)[C@@H]1NC(=O)[C@@H]2CSSC[C@H](NC(=O)[C@@H](NC(=O)[C@H](CCCNC(=N)N)NC(=O)[C@@H]3CCC(=O)N3)C(C)C)C(=O)N3CCC[C@H]3C(=O)N[C@@H](CCCNC(=N)N)C(=O)N[C@@H]([C@@H](C)CC)C(=O)N[C@@H](CC(C)C)C(=O)N[C@@H](CCCCN)C(=O)N[C@@H](CCCCN)C(=O)N[C@H]3CSSC[C@H](NC1=O)C(=O)N[C@@H](CCC(N)=O)C(=O)NCC(=O)N[C@@H](CC(N)=O)C(=O)NCC(=O)N[C@@H](Cc1ccc(O)cc1)C(=O)N[C@H](C(=O)NCC(N)=O)CSSC[C@H](NC(=O)[C@H](CC(=O)O)NC(=O)[C@H](CO)NC(=O)[C@H](CC(=O)O)NC(=O)[C@H](CCCNC(=N)N)NC(=O)[C@H](CCCNC(=N)N)NC3=O)C(=O)N1CCC[C@H]1C(=O)NCC(=O)N[C@@H](CCC(=O)O)C(=O)N2 |  |  | Stable | Non-Toxic | Non-Toxic | Non-Toxic | Non-Toxic |
| CC[C@H](C)[C@@H]1NC(=O)[C@@H]2CSSC[C@@H]3NC(=O)[C@H](C)NC(=O)CNC(=O)CNC(=O)[C@H](CC(=O)O)NC(=O)[C@H](CO)NC(=O)CNC(=O)[C@H](CO)NC(=O)CNC(=O)[C@@H]4CSSC[C@H](NC(=O)[C@H](CC(=O)O)NC(=O)[C@H](CO)NC(=O)[C@H](CC(=O)O)NC(=O)[C@H](CCCNC(=N)N)NC(=O)[C@H](CCCNC(=N)N)NC(=O)[C@H](CSSC[C@H](NC1=O)C(=O)N[C@@H](CCC(N)=O)C(=O)NCC(=O)N[C@@H](CC(N)=O)C(=O)NCC(=O)N[C@@H](Cc1ccc(O)cc1)C(=O)N4)NC(=O)[C@H](CCCCN)NC(=O)[C@H](CCCCN)NC(=O)[C@H](CC(C)C)NC(=O)[C@H]([C@@H](C)CC)NC(=O)[C@H](CCCNC(=N)N)NC(=O)[C@@H]1CCCN1C3=O)C(=O)N1CCC[C@H]1C(=O)N[C@@H](CO)C(=O)N[C@@H](C)C(=O)N2 |  | Active | Stable | Non-Toxic | Non-Toxic | Non-Toxic | Non-Toxic |
| CC[C@H](C)[C@@H]1NC(=O)[C@H](CCCNC(=N)N)NC(=O)[C@@H]2CCCN2C(=O)[C@@H]2CSSC[C@@H]3NC(=O)[C@H](C)NC(=O)[C@H](CO)NC(=O)[C@@H]4CCCN4C(=O)[C@@H]4CSSC[C@H](NC(=O)[C@H](Cc5ccc(O)cc5)NC(=O)CNC(=O)[C@H](CC(N)=O)NC(=O)CNC(=O)[C@H](CCC(N)=O)NC(=O)[C@H](CSSC[C@H](NC(=O)[C@H](CCCCN)NC(=O)[C@H](CCC(N)=O)NC(=O)[C@H](CC(C)C)NC1=O)C(=O)N[C@@H](CCCNC(=N)N)C(=O)N[C@@H](CCCNC(=N)N)C(=O)N[C@@H](CC(N)=O)C(=O)N[C@@H](CO)C(=O)N[C@@H](CC(=O)O)C(=O)N4)NC(=O)[C@H](C(C)C)NC3=O)C(=O)NCC(=O)N[C@@H](CO)C(=O)NCC(=O)N[C@@H](CO)C(=O)N[C@@H](CC(=O)O)C(=O)NCC(=O)NCC(=O)N[C@@H](C)C(=O)N2 |  |  | Stable | Non-Toxic | Non-Toxic | Non-Toxic | Non-Toxic |
| CC[C@H](C)[C@@H]1NC(=O)[C@H](CCCCN)NC(=O)[C@@H]2CCCN2C(=O)[C@@H]2CSSC[C@@H]3NC(=O)[C@H](C)NC(=O)CNC(=O)[C@@H]4CCCN4C(=O)[C@@H]4CSSC[C@H](NC(=O)[C@H](Cc5ccc(O)cc5)NC(=O)CNC(=O)[C@H](CC(N)=O)NC(=O)CNC(=O)[C@H](CCC(N)=O)NC(=O)[C@H](CSSC[C@H](NC(=O)[C@H](CCCCN)NC(=O)[C@H](CCC(N)=O)NC(=O)[C@H](CC(C)C)NC1=O)C(=O)N[C@@H](CCCNC(=N)N)C(=O)N[C@@H](CCCNC(=N)N)C(=O)N[C@@H](CC(=O)O)C(=O)N[C@@H](CO)C(=O)N[C@@H](CC(=O)O)C(=O)N4)NC(=O)[C@H](C(C)C)NC3=O)C(=O)NCC(=O)N[C@@H](CO)C(=O)NCC(=O)N[C@@H](CO)C(=O)N[C@H](CC(=O)O)C(=O)NCC(=O)NCC(=O)N[C@@H](C)C(=O)N2 |  | Active |  |  |  |  |  |

Continued, in another order:

| Drug metabolism [1] | inhibition [2] | Stability [6] | Molecule | Activity [3] | Activity [4] | Activity [5] | Activity [7] |
| --- | --- | --- | --- | --- | --- | --- | --- |
| Metabolite_Detected |  |  | H-WQELYQLKY-OH |  |  |  |  |
|  | Active |  | CC[C@H](C)[C@@H]1NC(=O)[C@@H]2CSSC[C@H](NC(=O)[C@@H](NC(=O)[C@@H](CCCNC(=N)N)NC(=O)C3CCC(=O)N3)C(C)C)C(=O)N3CCC[C@H]3C(=O)N[C@@H](CCCNC(=N)N)C(=O)N[C@@H]([C@@H](C)CC)C(=O)N[C@@H](CC(C)C)C(=O)N[C@@H](CCCCN)C(=O)N[C@@H](CCCCN)C(=O)N[C@H]3CSSC[C@H](NC1=O)C(=O)N[C@@H](CCC(N)=O)C(=O)NCC(=O)N[C@@H](CC(N)=O)C(=O)NCC(=O)N[C@@H](Cc1ccc(O)cc1)C(=O)N[C@H](C(=O)NCC(N)=O)CSSC[C@H](NC(=O)[C@H](CC(=O)O)NC(=O)[C@H](CO)NC(=O)[C@H](CC(=O)O)NC(=O)[C@H](CCCNC(=N)N)NC(=O)[C@H](CCCNC(=N)N)NC3=O)C(=O)N1CCC[C@H]1C(=O)NCC(=O)N[C@@H](CCC(=O)O)C(=O)N2 (some centres not stated) |  |  |  |  |
|  | Active | Stable | CC[C@H](C)[C@@H]1NC(=O)[C@@H]2CSSC[C@@H]3NC(=O)[C@H](C)NC(=O)CNC(=O)CNC(=O)[C@H](CC(=O)O)NC(=O)[C@H](CO)NC(=O)CNC(=O)[C@H](CO)NC(=O)CNC(=O)[C@@H]4CSSC[C@H](NC(=O)[C@H](CC(=O)O)NC(=O)[C@H](CO)NC(=O)[C@H](CC(=O)O)NC(=O)[C@H](CCCNC(=N)N)NC(=O)[C@H](CCCNC(=N)N)NC(=O)[C@H](CSSC[C@H](NC1=O)C(=O)N[C@@H](CCCNC(=N)N)C(=O)NCC(=O)N[C@@H](CC(N)=O)C(=O)NCC(=O)N[C@@H](Cc1ccc(O)cc1)C(=O)N4)NC(=O)[C@H](CCCNC(=N)N)NC(=O)[C@H](CCC(N)=O)NC(=O)[C@H](CC(C)C)NC(=O)[C@H]([C@@H](C)CC)NC(=O)[C@H](CCCCN)NC(=O)[C@@H]1CCCN1C3=O)C(=O)N1CCC[C@H]1C(=O)NCC(=O)N[C@@H](C)C(=O)N2 (cyclo(ACICRGNGYCGSGSDGGACPKILQRCRRDSDCPG); disulfide 2-19, 4-26, 10-32) | Non-Toxic | Non-Toxic | Non-Toxic | Non-Toxic |
|  | Active |  | CC[C@H](C)[C@@H]1NC(=O)[C@H](CCCNC(=N)N)NC(=O)[C@@H]2CCCN2C(=O)[C@@H]2CSSC[C@@H]3NC(=O)[C@H](C)NC(=O)[C@H](CO)NC(=O)[C@@H]4CCCN4C(=O)[C@@H]4CSSC[C@H](NC(=O)[C@H](Cc5ccc(O)cc5)NC(=O)CNC(=O)[C@H](CC(N)=O)NC(=O)CNC(=O)[C@H](CCC(N)=O)NC(=O)[C@H](CSSC[C@H](NC(=O)[C@H](CCCCN)NC(=O)[C@H](CCC(N)=O)NC(=O)[C@H](CC(C)C)NC1=O)C(=O)N[C@@H](CCCNC(=N)N)C(=O)N[C@@H](CCCNC(=N)N)C(=O)N[C@@H](CC(N)=O)C(=O)N[C@@H](CO)C(=O)N[C@@H](CC(=O)O)C(=O)N4)NC(=O)[C@H](C(C)C)NC3=O)C(=O)NCC(=O)N[C@@H](CO)C(=O)NCC(=O)N[C@@H](CO)C(=O)N[C@H](CC(=O)O)C(=O)NCC(=O)NCC(=O)N[C@@H](C)C(=O)N2 |  |  |  |  |
